According to article PMC4661106 (Bioorganic & medicinal chemistry, 2015):

Columns and labels:
HIV-1 PR [1] = target: T1, HIV-1 PR (Human immunodeficiency virus type 1 group M subtype B, UniProt P04585); type: biochemical
MT-4 cells = assay: Endpoint cytotoxicity assay, viable cells by trypan-blue dye exclusion; type: cell-based; details: three days, Figure 5; for general cytotoxicity to MT-4 cells: at 100 μM; for general cytotoxicity: tolerated by MT-4 cells: up to 50 μM
Method in brief: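 Uninfected MT-4 cells were seeded at 2 × 10^5 cells/ml, in triplicate, in medium with carrier only or test compound at 10, 50 or 100 μM. Compounds were dissolved in DMSO and diluted in medium to a final DMSO of 0.25%. Incubation was 37 °C, 5% CO2. After three days, viable cells were counted by trypan-blue dye exclusion.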

[2] = system: HIV replication in TZM-bl cells; assay: Viral replication inhibition assay, luciferase reporter; type: cell-based; details: doses of 50 μM or higher, MOI = 0.01
Method in brief: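 TZM-bl cells (HeLa-derived; CD4, CCR5, CXCR4; tat-driven luciferase) were seeded at 1×10^4 cells/mL and incubated overnight. The medium was then replaced with replication-competent pNL4-3 HIV or mock, in medium with carrier or test compound at final 25, 50 or 100 μM. Final DMSO was 0.25%. Conditions were run in triplicate. On the indicated days post infection, cells were PBS-washed and luciferase was read. RLU was expressed relative to the untreated control.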

HIV-1 PR [3] = target: T1, HIV-1 PR; assay: Michaelis-Menten kinetics, mode of inhibition; type: biochemical; details: Michaelis-Menten analysis, Figure 4
Compound solubility = type: physicochemical

Row | SMILES | Ki (HIV-1 PR [1]) | further results
1 | CCC(C)[C@@H]1N=C(C)c2ccc(C(=O)OC(C)(C)C)cc2NC1=O (stereo in doubt) [Compound 6e, (S)-tert-Butyl 3-((R)-sec-butyl)-5-methyl-2-oxo-2,3-dihydro-1H-benzo[e][1,4]diazepine-8-carboxylate] | > 200 µM | –
2 | CC1=NCC(=O)Nc2cc(C(=O)OC(C)(C)C)ccc21 [Compound 6a, tert-Butyl 5-methyl-2-oxo-2,3-dihydro-1H-benzo[e][1,4]diazepine-8-carboxylate] | > 200 µM | –
3 | CC1=N[C@@H](C)C(=O)Nc2cc(C(=O)OC(C)(C)C)ccc21 [Compound 6b, (S)-tert-Butyl 3,5-dimethyl-2-oxo-2,3-dihydro-1H-benzo[e][1,4]diazepine-8-carboxylate] | > 200 µM | –
4 | CC1=N[C@H](CC(C)C)C(=O)Nc2cc(C(=O)OC(C)(C)C)ccc21 [Compound 6d, (R)-tert-Butyl 3-isobutyl-5-methyl-2-oxo-2,3-dihydro-1H-benzo[e][1,4]diazepine-8-carboxylate] | > 200 µM | –
5 | CC1=N[C@@H](C)C(=O)Nc2cc(C(=O)O)ccc21 [Compound 7b, (S)-3,5-Dimethyl-2-oxo-2,3-dihydro-1H-benzo[e][1,4]diazepine-8-carboxylic acid] | > 200 µM | –
6 | CC1=N[C@@H](CC(C)C)C(=O)Nc2cc(C(=O)O)ccc21 [Compound 7c, (S)-3-Isobutyl-5-methyl-2-oxo-2,3-dihydro-1H-benzo[e][1,4]diazepine-8-carboxylic acid] | > 200 µM | –
7 | CC1=N[C@H](CC(C)C)C(=O)Nc2cc(C(=O)O)ccc21 [Compound 7d, (R)-3-Isobutyl-5-methyl-2-oxo-2,3-dihydro-1H-benzo[e][1,4]diazepine-8-carboxylic acid] | > 200 µM | –
8 | CC1=N[C@@H](Cc2ccccc2)C(=O)Nc2cc(C(=O)O)ccc21 [Compound 7f, (S)-3-Benzyl-5-methyl-2-oxo-2,3-dihydro-1H-benzo[e][1,4]diazepine-8-carboxylic acid] | > 200 µM | –
9 | CC1=N[C@H](Cc2ccccc2)C(=O)Nc2cc(C(=O)O)ccc21 [Compound 7g, (R)-3-benzyl-5-methyl-2-oxo-2,3-dihydro-1H-benzo[e][1,4]diazepine-8-carboxylic acid] | > 200 µM | –
10 | CC1=N[C@H](CC(C)C)C(=O)N(Cc2ccccc2)c2cc(C(=O)OC(C)(C)C)ccc21 [Compound 8h, (R)-tert-Butyl 1-benzyl-3-isobutyl-5-methyl-2-oxo-2,3-dihydro-1H-benzo[e][1,4]diazepine-8-carboxylate] | > 200 µM | –
11 | CC1=N[C@H](CC(C)C)C(=O)N(Cc2ccncc2)c2cc(C(=O)OC(C)(C)C)ccc21 [Compound 8m, (R)-tert-Butyl 3-isobutyl-5-methyl-2-oxo-1-(pyridin-4-ylmethyl)-2,3-dihydro-1H-benzo[e][1,4]diazepine-8-carboxylate] | > 200 µM | –
12 | CCCCCCCCCCNC(=O)CN1C(=O)[C@@H](CC(C)C)N=C(C)c2ccc(C(=O)OC(C)(C)C)cc21 [Compound 8o, (R)-tert-Butyl 3-isobutyl-5-methyl-2-oxo-1-(2-oxo-2-(decylamino)ethyl)-2,3-dihydro-1H-benzo[e][1,4]diazepine-8-carboxylate] | > 200 µM | –
13 | CCCCCCNC(=O)CN1C(=O)[C@@H](CC(C)C)N=C(C)c2ccc(C(=O)OC(C)(C)C)cc21 [Compound 8q, (R)-tert-Butyl 3-isobutyl-5-methyl-2-oxo-1-(2-oxo-2-(hexylamino)ethyl)-2,3-dihydro-1H-benzo[e][1,4]diazepine-8-carboxylate] | > 200 µM | –
14 | CC1=N[C@H](CC(C)C)C(=O)N(CC(=O)N2CCN(C(=O)OCc3ccccc3)CC2)c2cc(C(=O)OC(C)(C)C)ccc21 [Compound 8s, (R)-tert-Butyl 1-(2-(4-((benzyloxy)carbonyl)piperazin-1-yl)-2-oxoethyl)-3-isobutyl-5-methyl-2-oxo-2,3-dihydro-1H-benzo[e][1,4]diazepine-8-carboxylate] | > 200 µM | –
15 | CC1=N[C@H](CC(C)C)C(=O)N(CC(=O)N2CCN(C(=O)OCC3c4ccccc4-c4ccccc43)CC2)c2cc(C(=O)OC(C)(C)C)ccc21 [Compound 8t, (R)-tert-Butyl 1-(2-(4-(((9H-fluoren-9-yl)methoxy)carbonyl)piperazin-1-yl)-2-oxoethyl)-3-isobutyl-5-methyl-2-oxo-2,3-dihydro-1H-benzo[e][1,4]diazepine-8-carboxylate] | > 200 µM | –
16 | CC1=N[C@H](CC(C)C)C(=O)N(Cc2ccc(C3CCCCC3)cc2)c2cc(C(=O)O)ccc21 [Compound 9d, (R)-1-(4-Cyclohexylbenzyl)-3-isobutyl-5-methyl-2-oxo-2,3-dihydro-1H-benzo[e][1,4]diazepine-8-carboxylic acid] | – | general cytotoxicity to MT-4 cells (MT-4 cells): particularly cytotoxic; general cytotoxicity: tolerated by MT-4 cells (MT-4 cells): tolerated; inhibition of HIV replication within cells (RLU relative to control) [2]: appeared to inhibit HIV replication
17 | CC1=N[C@H](CC(C)C)C(=O)N(Cc2ccccc2)c2cc(C(=O)O)ccc21 [Compound 9h, (R)-1-Benzyl-3-isobutyl-5-methyl-2-oxo-2,3-dihydro-1H-benzo[e][1,4]diazepine-8-carboxylic acid] | > 200 µM | –
18 | CC1=N[C@H](CC(C)C)C(=O)N(Cc2ccc(-c3ccccc3)cc2)c2cc(C(=O)O)ccc21 [Compound 9j, (R)-1-([1,1′-Biphenyl]-4-ylmethyl)-3-isobutyl-5-methyl-2-oxo-2,3-dihydro-1H-benzo[e][1,4]diazepine-8-carboxylic acid] | – | general cytotoxicity to MT-4 cells (MT-4 cells): particularly cytotoxic; general cytotoxicity: tolerated by MT-4 cells (MT-4 cells): tolerated; inhibition of HIV replication within cells (RLU relative to control) [2]: appeared to inhibit HIV replication
19 | CC1=N[C@H](CC(C)C)C(=O)N(CC(C)C)c2cc(C(=O)O)ccc21 [Compound 9k, (R)-1,3-Diisobutyl-5-methyl-2-oxo-2,3-dihydro-1H-benzo[e][1,4]diazepine-8-carboxylic acid] | > 200 µM | –
20 | CC1=N[C@H](CC(C)C)C(=O)N(CC(=O)O)c2cc(C(=O)O)ccc21 [Compound 9l, (R)-1-(Carboxymethyl)-3-isobutyl-5-methyl-2-oxo-2,3-dihydro-1H-benzo[e][1,4]diazepine-8-carboxylic acid] | > 200 µM | –
21 | CC1=N[C@H](CC(C)C)C(=O)N(Cc2ccncc2)c2cc(C(=O)O)ccc21 [Compound 9m, (R)-3-Isobutyl-5-methyl-2-oxo-1-(pyridin-4-ylmethyl)-2,3-dihydro-1H-benzo[e][1,4]diazepine-8-carboxylic acid] | > 200 µM | –
22 | CCCCCCCCCCNC(=O)CN1C(=O)[C@@H](CC(C)C)N=C(C)c2ccc(C(=O)O)cc21 [Compound 9o, (R)-3-Isobutyl-5-methyl-2-oxo-1-(2-oxo-2-(decylamino)ethyl)-2,3-dihydro-1H-benzo[e][1,4]diazepine-8-carboxylic acid] | – | mode of inhibition (HIV-1 PR [3]): competitive inhibitor; general cytotoxicity to MT-4 cells (MT-4 cells): particularly cytotoxic; general cytotoxicity: tolerated by MT-4 cells (MT-4 cells): tolerated; inhibition of HIV replication within cells (RLU relative to control) [2]: appeared to inhibit HIV replication; solubility (Compound solubility): poor solubility
23 | CCCCCCCCCCCCCCCCNC(=O)CN1C(=O)[C@@H](CC(C)C)N=C(C)c2ccc(C(=O)O)cc21 [Compound 9p, (R)-3-isobutyl-5-methyl-2-oxo-1-(2-oxo-2-(hexadecylamino)ethyl)-2,3-dihydro-1H-benzo[e][1,4]diazepine-8-carboxylic acid] | – | general cytotoxicity to MT-4 cells (MT-4 cells): particularly cytotoxic; general cytotoxicity: tolerated by MT-4 cells (MT-4 cells): All but 9p were tolerated; inhibition of HIV replication within cells (RLU relative to control) [2]: appeared to inhibit HIV replication
24 | CC1=N[C@H](CC(C)C)C(=O)N(CC(=O)N2CCNCC2)c2cc(C(=O)O)ccc21 [Compound 9r, (R)-3-Isobutyl-5-methyl-2-oxo-1-(2-oxo-2-(piperazin-1-yl)ethyl)-2,3-dihydro-1H-benzo[e][1,4]diazepine-8-carboxylic acid] | > 200 µM | –
